Assay type in all cases: functional
Common to all, as to conditions: Homo sapiens

One assay has as its system SF-268. Description: Tested in vitro for cytotoxicity in SF-268 cell lines. Put shortly:
(§1)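 Compounds dissolved in DMSO, then diluted 500-fold into aqueous medium. The resulting aqueous solutions or suspensions were added to the cultured human tumour cell lines, and the cells were exposed for 48 h. Growth was read colorimetrically in one of two ways: a metabolic assay in which viable cells reduce a tetrazolium salt to a formazan dye, or a protein stain for total cellular protein.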

A further assay has as its system COLO 205. The assay is described as follows: Tested in vitro for cytotoxicity in COLO 205 cell lines. Put shortly: as §1
The next assay relates to Malme-3M. Description: Tested in vitro for cytotoxicity in MALME-3M. Summed up:
as §1

The next assay relates to A549. The assay is described as follows: Tested in vitro for cytotoxicity in A549/ATCC cell lines. Put shortly: as §1
A further assay relates to CAKI-1. The assay is described as follows: Tested in vitro for cytotoxicity in CAKI-1 cell lines. Summed up: as §1
A further assay has as its system IGROV-1. The assay is described as follows: Tested in vitro for cytotoxicity in IGROV1 cell lines. Summed up: as §1
The subject of a further assay is DMS-114. Description: Tested in vitro for cytotoxicity in DMS114 cell lines. Summed up:
as §1

The subject of the next assay is CCRF-CEM. The assay is described as follows: Tested in vitro for cytotoxicity in CCRF-CEM cell lines. Put shortly:
as §1

The term GI50 denotes the concentration at which growth is held to half of that of the control. Low readings indicate more potent growth inhibition, high ones less potent growth inhibition.

Consider `CSC[n+]1ccc2c(C)c3[nH]c4ccccc4c3c(C)c2c1`, for which the GI50 in the assay on SF-268 was 0.726 µM; with COLO 205, 2.48 µM; in the assay on Malme-3M, 1.99 µM; in the assay with A549 it was 5.23 µM; in the assay on CAKI-1, 19.6 µM; in the assay on IGROV-1 it was 18.2 µM. Also, the values for the GI50 in the assay on DMS-114 and in the assay with CCRF-CEM were 2.67 µM and 5.02 µM, respectively.
Turning to `Cc1c2cc[n+](CC#N)cc2c(C)c2c1[nH]c1ccccc12`, the 50% growth inhibitory concentration (GI50) in the assay with SF-268 was 13 µM; with COLO 205, 34.6 µM; in the assay on Malme-3M, 27.2 µM; with A549 it was 97.5 µM; in the assay with CAKI-1, > 100 µM; in the assay on IGROV-1, 35.6 µM. Further, the GI50 worked out at 44.7 µM with DMS-114 and 100 µM with CCRF-CEM.
Consider `COC[n+]1ccc2c(C)c3[nH]c4ccccc4c3c(C)c2c1`, for which the GI50 was 0.679 µM in the assay with SF-268; 4.7 µM with COLO 205; 0.647 µM in the assay with Malme-3M; 1.79 µM in the assay with A549; 19.2 µM in the assay with CAKI-1; 9.2 µM with IGROV-1. The GI50 in the assay with DMS-114 was found to be 2.28 µM; in the assay with CCRF-CEM it was 14.6 µM.
For `COC(=O)C[n+]1ccc2c(C)c3[nH]c4ccccc4c3c(C)c2c1`, the GI50 with SF-268 was 12.8 µM; in the assay on COLO 205 it was > 100 µM; in the assay with Malme-3M, > 100 µM; in the assay with A549 it was > 100 µM; in the assay on IGROV-1, > 100 µM; in the assay on DMS-114, > 100 µM. The GI50 in the assay with CCRF-CEM was > 100 µM.
Regarding `Cc1ccc2[nH]c3c(C)c4c(c(C)c3c2c1)CN(C)C=C4`, the GI50 in the assay on SF-268 was determined as 0.395 µM; in the assay on COLO 205 it was 0.306 µM; with Malme-3M, 1.72 µM; in the assay on A549, 0.38 µM; in the assay with CAKI-1, 1.21 µM; in the assay on IGROV-1, 0.774 µM. The GI50 in the assay with DMS-114 is 0.438 µM; in the assay with CCRF-CEM it was 2.34 µM.
As for `Cc1c2cc[n+](C[S+](C)[O-])cc2c(C)c2c1[nH]c1ccccc12` (stereo not drawn), the 50% growth inhibitory concentration (GI50) came out at 2.46 µM in the assay on SF-268; 31 µM in the assay with COLO 205; 71 µM with A549; 35.8 µM in the assay on CAKI-1; 29.5 µM in the assay on IGROV-1; 6.6 µM with DMS-114. The compound also returned a GI50 in the assay on CCRF-CEM of 40.6 µM.
Regarding `Cc1c2cc[n+](CC(=O)O)cc2c(C)c2c1[nH]c1ccccc12`, the GI50 is 97.1 µM with SF-268; > 100 µM with COLO 205; 26.3 µM with Malme-3M; 77.3 µM in the assay on A549; > 100 µM in the assay with IGROV-1; 76.8 µM in the assay with DMS-114. Besides, the GI50 in the assay with CCRF-CEM is > 100 µM.
With `Cc1c2ccncc2c(C)c2c1[nH]c1ccccc12` [ELLIPTECINE], the GI50 was 0.816 µM in the assay on SF-268; 0.588 µM in the assay with COLO 205; 2.52 µM in the assay with Malme-3M; 0.41 µM in the assay on A549; 1.01 µM with CAKI-1; 0.862 µM in the assay on IGROV-1. In addition, the GI50 in the assay on DMS-114 came out at 0.552 µM; with CCRF-CEM, 0.415 µM.
Turning to `COc1ccc2[nH]c3c(C)c4c(c(C)c3c2c1)CN(C)C=C4C=O`, the concentration for 50% growth inhibition (GI50) was determined as 1.12 µM with SF-268; 16.2 µM in the assay with COLO 205; 40 µM in the assay on Malme-3M; 75.7 µM in the assay on A549; 73.2 µM in the assay with CAKI-1; 31.2 µM in the assay with IGROV-1. Moreover, the GI50 with DMS-114 was 2.5 µM; with CCRF-CEM it was 60.4 µM.
For the compound `COC[n+]1ccc2c(C)c3[nH]c4ccc(OC)cc4c3c(C)c2c1`, the 50% growth inhibitory concentration (GI50) in the assay on SF-268 came to 0.818 µM; with COLO 205 it was 2.68 µM; in the assay on Malme-3M, 1.92 µM; in the assay with A549 it was 13.7 µM; in the assay with CAKI-1, 20.2 µM; with IGROV-1, 27.8 µM. Besides, the results for the GI50 in the assay with DMS-114 and with CCRF-CEM were 1.32 µM and 6.86 µM, respectively.
As to `CC(=O)O[C@@H]1[C@@H](OC(C)=O)[C@@H](N2C=Cc3c(c(C)c4c([nH]c5ccccc54)c3C)C2)OC[C@@H]1OC(C)=O`, the GI50 in the assay with SF-268 was 31 µM; in the assay on COLO 205, 36.7 µM; with Malme-3M it was 30.2 µM; in the assay with A549, 64 µM; with CAKI-1 it was > 100 µM; in the assay on IGROV-1, 24.1 µM. For the same compound, the GI50 in the assay on DMS-114 was 15.6 µM; in the assay with CCRF-CEM, 29 µM.
For `COCN1C=Cc2c(c(C)c3c([nH]c4ccccc43)c2C)C1`, the GI50 in the assay with SF-268 is 8.02 µM; with COLO 205 it was 8.68 µM; with Malme-3M it was 8.87 µM; in the assay on A549, 5.06 µM; in the assay on CAKI-1, 11.1 µM; with IGROV-1, 5.88 µM. Besides, the figures for the GI50 with DMS-114 and with CCRF-CEM were 10.4 µM and 4.98 µM, respectively.

For the origin of these results see ChEMBL document CHEMBL1127574, “Design and synthesis of ellipticinium salts and 1,2-dihydroellipticines with high selectivities against human CNS cancers in vitro” (1994).
